This note sets out measurements from ChEMBL document CHEMBL1135167, “Synthesis and antifungal activity of the 2,2,5-tetrahydrofuran regioisomers of SCH 51048” (2002).

The structures appear in SMILES notation.

Holding throughout (type): functional
In one assay the test system is Aspergillus sp. Put plainly: Compound was tested for inherent antifungal geometric minimum inhibitory concentration (GMMIC) against Aspergillus in serial dilution from 64 to 0.0313 ug/mL. In a few lines:
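Broth microdilution in Sabouraud dextrose broth, pH 5.7. Compound dissolved in DMSO or ethanol and serially diluted in medium. Inoculum ~10^4/cc, incubated at 27 °C for 72 h. MIC is the lowest concentration giving complete growth inhibition by visual reading. Geometric mean taken across the Aspergillus isolates.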

Another assay concerns Candida. Put plainly: Compound was tested for inherent antifungal geometric minimum inhibitory concentration (GMMIC) against Candida albicans and Candida tropicalis in serial dilution from 64 to 0.0313 ug/mL. In a few lines: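 Eagle's minimum essential medium, pH 7.0. Compound in DMSO or ethanol, serially diluted in medium, inoculum 5×10^2/cc. Incubated at 37 °C under CO2 for 48 h. MIC is the lowest concentration with complete visible growth inhibition in microtiter wells. Geometric mean over C. albicans and C. tropicalis strains.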

The test system of the next assay is Arthrodermataceae. Put plainly: Compound was tested for inherent antifungal geometric minimum inhibitory concentration (GMMIC) against Dermatophytes in serial dilution from 64 to 0.0313 ug/mL. An outline of the steps: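 Sabouraud dextrose broth, pH 5.7, inoculum ~10^4/cc, 27 °C, read visually at 72 h. MIC is the lowest concentration giving complete growth inhibition. Compound in DMSO or ethanol, serially diluted in broth. Geometric mean over T. mentagrophytes D24 and D30, T. rubrum D54 and D61, T. tonsurans D73 and M. canis D18.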

For the compound `CCC(CC)n1ncn(-c2ccc(N3CCN(c4ccc(OC[C@H]5CO[C@](Cn6cncn6)(c6ccc(F)cc6F)C5)cc4)CC3)cc2)c1=O`, the figures for the GMMIC result in the assay on Aspergillus sp., in the assay on Candida and in the assay with Arthrodermataceae were “>=128 ug ml-1”, 0.27 µg/mL and “>=128 ug ml-1”, respectively.

On to `CCC(CC)n1ncn(-c2ccc(N3CCN(c4ccc(OC[C@H]5CC[C@](Cn6cncn6)(c6ccc(F)cc6F)O5)cc4)CC3)cc2)c1=O`, for which the GMMIC with Aspergillus sp. was 0.25 µg/mL; with Candida, 0.02 µg/mL; in the assay with Arthrodermataceae, “>=0.35 ug ml-1”.

In the case of `CCC(CC)n1ncn(-c2ccc(N3CCN(c4ccc(OC[C@@H]5CO[C@@](Cn6cncn6)(c6ccc(F)cc6F)C5)cc4)CC3)cc2)c1=O`, the GMMIC in the assay with Aspergillus sp. is 0.04 µg/mL; in the assay on Candida, “<=0.04 ug ml-1”; in the assay on Arthrodermataceae it was “>=0.06 ug ml-1”.

`CCC(CC)n1ncn(-c2ccc(N3CCN(c4ccc(OC[C@@H]5CC[C@@](Cn6cncn6)(c6ccc(F)cc6F)O5)cc4)CC3)cc2)c1=O`: the GMMIC entry in the assay on Aspergillus sp. is recorded as “>=128 ug ml-1”; in the assay on Candida it was “<=0.1 ug ml-1”; in the assay with Arthrodermataceae, “>=128 ug ml-1”.

Regarding `CCC(C)n1ncn(-c2ccc(N3CCN(c4ccc(OCC5COC(Cn6cncn6)(c6ccc(Cl)cc6Cl)O5)cc4)CC3)cc2)c1=O` (racemic) [ITRACONAZOLE], the GMMIC in the assay on Aspergillus sp. was 0.3 µg/mL; with Candida, 0.04 µg/mL; with Arthrodermataceae, “>=0.89 ug ml-1”.
